Assay outcomes as filed in PubChem BioAssay.
PfM18AAP inh: blocks P. falciparum M18 aspartyl aminopeptidase; recombinant PfM18AAP, H-Glu-NHMec fluorogenic cleavage; inhibition, % at 7.35 µM; hit rate 1.2% among 290,000;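 active = inhibition above the campaign mean inhibition over all tested compounds plus 3 SD, cut at about 28% in these data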
IMP-1 inh-1: inhibitors of Pseudomonas aeruginosa IMP-1 metallo-beta-lactamase | purified IMP-1, nitrocefin hydrolysis, epi-absorbance fluorescence | inhibition, % at 5.6 µM | hit rate 0.45% among 290,000 | AID 1556;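 active = inhibition above the mean plus 3 SD of all compounds in the same screening run, cut at about 4.5% in these data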
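System: purified IMP-1; amount: IMP-1 0.2 nM before substrate addition; compound: single dose, 5.6 µM; times: 25 °C, 15 min preincubation, 25 min reaction; signal: Epi-absorbance via hydrolysed-nitrocefin quenching of white-plate fluorescence, 480/530 nm, EDTA stop; benchmarks: DMSO with and without IMP-1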
CTSL1 counter: counter-screen for PFM18AAP inhibitors: inhibitors of F. hepatica cathepsin L1. recombinant F. hepatica cathepsin L1, Z-Leu-Arg-MCA fluorescence. inhibition, % at 5.96 µM. hit rate 0.49% among 300,000;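 active = inhibition above the mean of all tested compounds plus 3 SD, set per screening campaign, cut at about 17% in these data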
VIM-2 inhibitor: inhibitors of Pseudomonas aeruginosa VIM-2 metallo-beta-lactamase; purified VIM-2, nitrocefin hydrolysis, epi-absorbance fluorescence; inhibition, % at 5.6 µM; hit rate 0.89% among 290,000; AID 1527;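 active = inhibition above the mean of all tested compounds plus 3 SD, cutoff set per screening run, cut at about 7.5% in these data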;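 also: red hydrolysis product quenches plate fluorescence so inhibitors raise well fluorescence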
IMP-1 inh-2: blocks IMP-1 metallo-beta-lactamase in VIM-2 selectivity screen. shares compounds with VIM-2 inhibitor. purified IMP-1, nitrocefin hydrolysis, epi-absorbance fluorescence. inhibition, % at 5.6 µM. 1,300 tested, under 10 active. AID 1856; call rule not given here
VIM-2 FRET inh: inhibits VIM-2 in FRET assay to exclude epi-absorbance artifacts. shares compounds with VIM-2 inhibitor. purified VIM-2, CCF2 FRET substrate hydrolysis. inhibition, % at 5.6 µM. hit rate 23% among 1,300;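 active = inhibition above the mean of all tested compounds plus 3 SD, cut at about 19% in these data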
TEM-1 counter: TEM-1 inhibition, counter-screen for VIM-2 inhibitors; shares compounds with VIM-2 inhibitor; Purified TEM-1, nitrocefin hydrolysis, epi-absorbance fluorescence; inhibition, % at 5.6 µM; hit rate 3% among 1,300; AID 1866;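 active = inhibition above that campaign's mean inhibition plus 3 SD, cut at about 0.46% in these data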
Target sequence (P62593 whole entry, looked up): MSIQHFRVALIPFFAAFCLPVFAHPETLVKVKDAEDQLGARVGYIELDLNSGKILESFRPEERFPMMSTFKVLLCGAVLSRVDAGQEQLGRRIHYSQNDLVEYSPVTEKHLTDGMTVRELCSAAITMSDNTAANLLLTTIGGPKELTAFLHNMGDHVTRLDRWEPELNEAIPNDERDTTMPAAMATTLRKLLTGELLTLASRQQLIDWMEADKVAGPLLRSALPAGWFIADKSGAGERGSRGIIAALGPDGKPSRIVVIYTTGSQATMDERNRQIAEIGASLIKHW
VIM-2 inh conf: confirmation of P. aeruginosa VIM-2 metallo-beta-lactamase inhibitors | hit rate 96% among 1,300 | purified VIM-2, nitrocefin hydrolysis, epi-absorbance | AID 2187 | shares compounds with VIM-2 inhibitor | inhibition, % at 5.6 µM;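 active = inhibition of the VIM-2 beta-lactamase enzyme above about 11% from the earlier first-round screen, limit read from the data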
Large screens that a line does not name were inactive (follow-up assays come after a bar, where shown). In the library only some 2.7% were active in any assay of this set; here they are far more common.

COc1ccc(C2=Nn3c(nnc3-c3ccco3)SC2)cc1OC	VIM-2 inhibitor 23 | IMP-1 inh-2 inactive | VIM-2 FRET inh inactive | TEM-1 counter inactive | VIM-2 inh conf 31
COc1ccc(C2=Nn3c(nnc3-c3ccccc3OC)SC2)cc1OC	VIM-2 inhibitor 14 | IMP-1 inh-2 inactive | VIM-2 FRET inh inactive | TEM-1 counter inactive | VIM-2 inh conf 27
Cc1cc(-c2ccco2)n2c(nc3ccccc32)c1C#N	VIM-2 inhibitor 18 | IMP-1 inh-2 inactive | VIM-2 FRET inh 32 | TEM-1 counter inactive | VIM-2 inh conf 43
CCSc1ccc2nnc(-c3cccc(F)c3)n2n1	VIM-2 inhibitor 12 | IMP-1 inh-2 inactive | VIM-2 FRET inh inactive | TEM-1 counter inactive | VIM-2 inh conf 23
C=CCOC(=O)C1=C(C)NC(=S)NC1c1cccs1 (configuration not stated)	none
CC(C)(C)OC(=O)N1CCC(CC2CC(c3cccc(Br)c3)=NO2)(C(=O)O)CC1 (configuration not stated)	none
Fc1ccc(-c2nc3ccncc3[nH]2)cc1	none
Clc1ccc(-c2ccc(CNCc3ccccn3)o2)cc1	VIM-2 inhibitor 24.2 | IMP-1 inh-2 inactive | VIM-2 FRET inh inactive | TEM-1 counter inactive | VIM-2 inh conf 42.3
COc1ccc(OC)c(C2=Nn3c(nnc3-c3cc(OC)c(OC)c(OC)c3)SC2)c1	VIM-2 inhibitor 13 | IMP-1 inh-2 inactive | VIM-2 FRET inh inactive | TEM-1 counter inactive | VIM-2 inh conf 26
CC1=CCC(C(=O)O)(C(=O)N/N=C/c2cccnc2)C(c2ccccc2)C1 (configuration not stated)	none
CCCCn1c(Cc2ccccc2)n[nH]c1=S	none
CCCN1CCN(C(=O)CCn2c(=O)c3cccn3c3cccnc32)CC1	VIM-2 inhibitor 13 | IMP-1 inh-2 inactive | VIM-2 FRET inh inactive | TEM-1 counter inactive | VIM-2 inh conf 24
Cc1cc([N+](=O)[O-])c(C)cc1-c1ccc(/C=N/n2cnnc2)o1	VIM-2 inhibitor 44 (no result: CTSL1 counter) | IMP-1 inh-2 inactive | VIM-2 FRET inh inactive | TEM-1 counter inactive | VIM-2 inh conf 50
O=C(O)c1ccccc1C(=O)c1ccc(Oc2ccccc2)cc1	VIM-2 inhibitor 21.8 | IMP-1 inh-2 inactive | VIM-2 FRET inh 44.0 | TEM-1 counter inactive | VIM-2 inh conf 24.4
COc1ccc(-c2csc(NC(C)c3nc4cc(Cl)c(Cl)cc4n3CCCO)n2)cc1 (configuration not stated)	none (no result: PfM18AAP inh, IMP-1 inh-1, VIM-2 inhibitor)
Cc1ccc2oc(=O)c3cc(C(=O)NCCCN4C(C)CCCC4C)sc3c2c1 (configuration not stated)	CTSL1 counter 17.1, VIM-2 inhibitor 12.3 | IMP-1 inh-2 inactive | VIM-2 FRET inh inactive | TEM-1 counter inactive | VIM-2 inh conf 16.5
CC(C)(C)SCCNC(=O)c1ccc(Cl)c([N+](=O)[O-])c1	none
O=C(CSc1nnc(NC(=O)c2ccccc2)s1)NCc1ccco1	VIM-2 inhibitor 25 | IMP-1 inh-2 inactive | VIM-2 FRET inh 44 | TEM-1 counter inactive | VIM-2 inh conf 28
Cc1ccc(C)c(S(=O)(=O)N(C)C2CCS(=O)(=O)C2)c1 (configuration not stated)	none (no result: PfM18AAP inh, IMP-1 inh-1, VIM-2 inhibitor)
CC1(C)CC2(CCO1)C(Nc1ccccc1)=NC(=S)N2c1ccccc1 (configuration not stated)	none
CCN1CCN(c2ccc(N=Cc3ccc(O)cc3O)cc2)CC1	VIM-2 inhibitor 27 | IMP-1 inh-2 inactive | VIM-2 FRET inh inactive | TEM-1 counter inactive | VIM-2 inh conf 45
Cc1nc(N2CCOCC2)nc2c1CCC2	none
CCCCc1n[nH]c(=S)n1Cc1ccc(Cl)cc1	VIM-2 inhibitor 15 | IMP-1 inh-2 inactive | VIM-2 FRET inh 25 | TEM-1 counter inactive | VIM-2 inh conf 18
COc1ccccc1-c1n[nH]c(=S)n1Cc1ccco1	VIM-2 inhibitor 16 | IMP-1 inh-2 inactive | VIM-2 FRET inh 47 | TEM-1 counter inactive | VIM-2 inh conf 29
C/C(=N/NC(=O)CN1CCN(S(=O)(=O)c2ccc(Br)cc2)CC1)c1ccco1	none
O=C(CSc1nnc(NC(=O)C2CC2)s1)NCc1ccc(F)cc1	none
CC(C)CC(c1nnnn1CCc1ccccc1)N1CCC(C(N)=O)CC1 (configuration not stated)	none
